Bioassay records (PubChem BioAssay)
ABCB6 inh MLPCN – ABCB6 transporter inhibitors, primary screen, K562-ABCB6 cells, flow cytometry, MLPCN library | K562-ABCB6 porphyrin accumulation, 1 h; hits give low values | fluorescence ratio to DMSO, % at 10 µM | 0.19% of 360,000 active;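 active = fluorescence ratio to DMSO below 75%, the collection mean minus 3 SD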;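 note: signal is porphyrin accumulated inside mitochondria; 100% equals median channel fluorescence of DMSO control wells; lower ratio means ABCB6 inhibition with less porphyrin fluorescence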
FXN GAA850 act – FXN promoter activators, primary screen, cell-based, luciferase luminescence, HEK293 lucGAA850 | activation, % at 6 µM | HEK293 lucGAA850 FXN promoter luciferase reporter, 24 h; percent of 10 µM SAHA response | AID 540364, 2011 | 0.56% of 360,000 active;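 active = activation above the average of all compounds screened plus 3 SD, cutoff fixed separately per campaign, cut at about 7.5% in these data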;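 note: 0% = DMSO wells and 100% = 10 µM SAHA wells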
STAT3 activator – IL-6 driven STAT3 reporter potentiators, primary screen, U3A cells, luciferase, luminescence, MLSCN library | IL-6 STAT3-luciferase reporter; 100% = signal with IL-6 EC80 alone | 0.91% of 190,000 active | AID 871, 2007 | activation (% of control), % at 5.6 µM;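 active = activation above the screen-wide mean of compound activation plus 3 SD, cut at about 130% in these data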;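 note: 0% = background luminescence of wells with medium and substrate only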
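Test system: human U3A cells carrying STAT3-luciferase construct; control set: IL-6-only wells as 100% reference; timing: compound pre-incubation 1 h before IL-6, then 6 h stimulation at 37 °C; also added: IL-6 stimulus at 33 ng/mL final; evaluation: % activation versus median of IL-6-stimulated wells; detection: reporter luminescence signal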
AHR activator – AHR activators, primary screen, cell-based, luminescence, luciferase reporter, human; AHR-responsive luciferase reporter cells; activation, % at 5 µM; 2.5% of 320,000 active; in the data active = activation above about 47%;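 note: 0% = vehicle wells and 100% = reference agonist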
Target sequence (P35869 whole entry, looked up): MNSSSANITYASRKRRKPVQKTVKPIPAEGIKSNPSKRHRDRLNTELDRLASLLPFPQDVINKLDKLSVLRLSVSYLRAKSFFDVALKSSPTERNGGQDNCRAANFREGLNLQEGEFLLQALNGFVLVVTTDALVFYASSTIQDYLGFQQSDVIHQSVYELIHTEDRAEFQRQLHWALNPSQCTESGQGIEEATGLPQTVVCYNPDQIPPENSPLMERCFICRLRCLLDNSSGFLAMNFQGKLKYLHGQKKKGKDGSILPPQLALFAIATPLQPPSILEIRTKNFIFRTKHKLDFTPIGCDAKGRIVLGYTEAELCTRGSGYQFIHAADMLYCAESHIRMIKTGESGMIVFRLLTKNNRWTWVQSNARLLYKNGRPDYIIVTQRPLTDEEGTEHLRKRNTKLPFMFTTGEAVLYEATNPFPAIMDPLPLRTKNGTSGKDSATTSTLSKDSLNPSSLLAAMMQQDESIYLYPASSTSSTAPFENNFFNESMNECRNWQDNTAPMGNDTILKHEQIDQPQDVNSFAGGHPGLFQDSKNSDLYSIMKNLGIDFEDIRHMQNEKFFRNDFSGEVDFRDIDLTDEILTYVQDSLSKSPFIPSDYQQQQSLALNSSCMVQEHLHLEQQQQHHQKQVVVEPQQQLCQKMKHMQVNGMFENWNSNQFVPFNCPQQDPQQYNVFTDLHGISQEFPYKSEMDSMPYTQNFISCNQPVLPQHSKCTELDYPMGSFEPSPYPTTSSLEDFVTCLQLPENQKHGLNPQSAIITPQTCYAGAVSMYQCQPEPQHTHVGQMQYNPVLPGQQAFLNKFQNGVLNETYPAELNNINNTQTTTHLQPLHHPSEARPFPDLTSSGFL
AHR act cf – AHR activators, confirmation, cell-based, luminescence, luciferase reporter, human; shares compounds with AHR activator; human cells, AHR-responsive luciferase reporter; activation, % at 9 µM; 87% of 2,300 active; AID 2845, 2010; in the data active = activation above about 49%;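 note: HepG2 hepatoma cells carrying a DRE-driven firefly luciferase reporter; 0% = vehicle wells and 100% = reference agonist wells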
PXR act counter – human PXR activators, counter-screen for AHR activator project, cell-based, luciferase luminescence. shares compounds with AHR activator. cell-based PXR reporter. activation, % at 11.6 µM. 88% of 2,300 active. AID 434939, 2010; in the data active = activation above about 11%;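 note: human hepatoma DPX-2 cells expressing full-length human PXR; 0% = DMSO and 100% = reference agonist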
Active calls of the source: *; / = no result shown. Only some compounds are listed: those with a hit (about 3.3% of all), similar ones and a draw of the others.

SMILES | ABCB6 inh MLPCN | FXN GAA850 act | STAT3 activator | AHR activator | AHR act cf | PXR act counter
COc1ccc(Br)cc1C(=O)Nc1ccc(N2CCCC2)cc1 | 100.0 | 2.8 | / | 104.6* | 148.1* | 17.7*
CCOC(=O)c1sc(Nc2nc3c(OC)cccc3s2)nc1C | 92.0 | 5.4 | 135.7* | 84.3* | 126.8* | 71.8*
Cc1cc(C)nc(/N=C(\N)Nc2ccc(C)c([N+](=O)[O-])c2)n1 | 96.0 | -0.3 | 87.9 | 122.1* | 83.9* | 67.7*
O=C(NCc1ccccc1Cl)C1CCN(S(=O)(=O)N2CCC3(CC2)OCCO3)CC1 | 95.0 | -2.1 | 101.4 | 0.5 | / | /
COc1ccccc1-c1nnc2n1N=C(C(C)(C)C)CS2 | 99.0 | 0.6 | 95.6 | -1.2 | / | /
COc1ccc(N2CC(C(=O)NNC(=O)c3ccc(Br)cc3)CC2=O)c(OC)c1 (stereo not drawn) | 98.0 | 0.0 | / | -0.9 | / | /
CCNC(=S)/N=C(/Nc1ccccc1)Nc1nc(C)cc(C)n1 | 116.0 | 2.8 | / | 80.1* | 112.8* | 63.9*
Cc1cc(/C=C2\Sc3ccccc3N2C)cc(C)[n+]1CC1CCCO1 (stereo not drawn) | 357.0 | -6.7 | 33.8 | / | / | /
Cc1cc(C)n2c(SC/C(O)=C(\C#N)c3nc4ccccc4[nH]3)nnc2n1 | 102.0 | 0.5 | 106.7 | 8.3 | / | /
O=C(N/N=C/c1cc2c(cc1Cl)OCO2)c1cc(-c2ccccc2)n[nH]1 | 93.0 | 0.3 | / | 34.1 | / | /
O=C(CSc1nnc(-c2ccncc2)o1)Nc1ccc(F)c(F)c1 | 98.0 | 2.5 | / | 2.5 | / | /
COc1cc(C#Cc2c(-c3cncn3C)n(C)c3ccc(-c4ccc5cc[nH]c5c4)cc23)cc(OC)c1 | 100.0 | 1.8 | / | 105.7* | 82.5* | 23.1*
COc1ccc(OCCCC(=O)ON=C(N)c2ccccc2Cl)cc1 | 100.0 | -0.5 | / | -1.6 | / | /
CCN(CC)C(=O)c1cccc(NC(=O)CC23CC4CC(CC(C4)C2)C3)c1 | 100.0 | 2.7 | / | -1.9 | / | /
Cc1ccc(NC(=O)c2ccco2)c([N+](=O)[O-])c1 | 96.0 | 7.0 | 100.2 | -2.0 | / | /
CC1(C)Oc2ccc(C(=O)NC3CCCC3)cc2N(CC(=O)N2CCOCC2)C1=O | 100.0 | 0.3 | 90.3 | -1.1 | / | /
O=C(CSc1cccc[n+]1[O-])Nc1cc2c(cc1Cl)C(=O)c1ccccc1C2=O | 101.0 | 3.9 | 110.3 | 121.2* | 134.6* | 54.4*
Cn1c(=O)n(CCc2ccccc2)c(=O)c2c1ncn2Cc1ccccc1 | 81.0 | -2.3 | 123.2 | 80.6* | 94.5* | 28.1*
COc1ccc(Nc2nc3ccccc3n3nnnc23)cc1 | 111.0 | 4.2 | 98.3 | 98.5* | 103.5* | 28.9*
COc1ccc(N2C(=O)c3ccccc3NC2(C)C)cc1 | 100.0 | 5.1 | 104.3 | 2.6 | / | /
CCn1c(C)cc(/C=C2\NC(=O)N(CC(=O)Nc3cccc(C)c3)C2=O)c1C | 103.0 | 0.6 | 117.3 | 80.1* | 77.6* | 15.9*
O=C(CN1CCCCC1)Nc1c2c(nc3ccccc13)N(c1ccccc1)CC2 | 98.0 | 0.8 | 103.3 | 132.3* | 106.8* | 38.4*
Cc1ccc(C)c(NC(=O)c2nc(Cl)ccc2Cl)c1 | 98.0 | 2.0 | 127.4 | 81.4* | 105.9* | 112.2*
Cc1ccc2nc(C(Cl)(Cl)Cl)nc(N/N=C/c3ccncc3)c2c1 | 90.0 | 0.8 | 95.1 | 92.5* | 109.7* | 15.4*
Cc1[nH]c(C)c(S(=O)(=O)NCC(C)c2ccccc2)c1C(=O)N1CCCCC1 (stereo not drawn) | 120.0 | -2.1 | / | 1.3 | / | /
SMILES | ABCB6 inh MLPCN | FXN GAA850 act | STAT3 activator | AHR activator | AHR act cf | PXR act counter
COc1ccc(NC(=O)C2=CC=CN3CCS(=O)(=O)N=C23)c(OC)c1 | 97.0 | 2.2 | / | 7.1 | / | /
Cc1ccc2nc(-c3ccc(-c4cccc(Cl)c4)cc3)c(NCc3ccccc3)n2c1 | 112.0 | 1.3 | / | 86.2* | 36.7 | 28.0*
CN(C)c1cccc(C(=O)NCc2ccc3c(c2)OCO3)c1 | 89.0 | 3.0 | / | 12.1 | / | /
CC1CCCC(NC(=O)c2ccc3c(=O)n(CC4CCCO4)c(=O)[nH]c3c2)C1C (stereo not drawn) | 88.0 | 1.0 | 92.6 | 0.2 | / | /
C=CCNC(=O)c1ccccc1NC(=O)c1cccc2ccccc12 | 94.0 | -1.1 | 99.5 | 94.4* | 89.0* | 83.9*
CN(C)S(=O)(=O)Oc1ccccc1C(=O)Nc1cccc(C(F)(F)F)c1 | 95.0 | -0.8 | 99.3 | 82.3* | 100.5* | 55.1*
COc1ccc(-c2coc(CCC(=O)N3CCN(c4cc(C)ccc4C)CC3)n2)cc1 | 103.0 | 0.1 | / | / | / | /
CNC(=O)c1[nH]cnc1C(=O)Nc1ccc(OC)cc1 | 98.0 | 1.5 | / | 125.8* | 123.7* | 26.5*
COc1cc(C)c(C)cc1S(=O)(=O)N1CCN(Cc2ccc3c(c2)OCO3)CC1 | 99.0 | 1.9 | 100.7 | 0.3 | / | /
Fc1cc(Br)ccc1Nc1nc2ccccc2n2nnnc12 | 108.0 | 2.1 | 95.2 | 131.5* | 125.2* | 27.6*
CCCC(=O)N/C(N)=N/c1nc2ccccc2o1 | 102.0 | 3.4 | / | 1.0 | / | /
O=C(COC(=O)COc1ccccc1Cc1ccccc1)Nc1cccnc1Cl | 96.0 | -1.4 | 103.4 | -1.2 | / | /
CN(C)c1ccc(/C=N\NC(=O)c2csnn2)cc1 | 101.0 | 2.2 | 71.8 | 110.9* | 54.5* | 10.2*
COC1C=CC=C(C)C(=O)NC2=CC(=O)C(N)=C(CC(C)CC(OC)C(O)C(C)C=C(C)C1OC(N)=O)C2=O (stereo not drawn) | 87.0 | -9.8 | / | / | / | /
O=C(CCl)Nc1cccc(-c2cnc3ccccc3n2)c1 | 100.0 | -13.1 | 71.7 | 117.8* | 28.8 | 8.5
Cc1ccc(S(=O)(=O)NC(C(=O)OCC(=O)NC2CCS(=O)(=O)C2)C(C)C)cc1 (stereo not drawn) | 102.0 | -0.9 | 102.3 | -1.2 | / | /
COCC(=O)Nc1nnc(-c2cccs2)s1 | 98.0 | 4.0 | 97.0 | 80.6* | 94.5* | /
COc1cccc(-n2c(SCC(=O)NCC3CCCO3)nc3c([nH]c4ccccc43)c2=O)c1 (stereo not drawn) | 94.0 | -2.1 | / | 88.1* | 127.8* | 88.6*
C=CCn1cc(/C=N/NC(=O)COc2cccc3cccnc23)c2ccccc21 | 105.0 | 1.6 | 102.1 | 82.1* | 36.1 | 38.3*
CC(C)CNC(=S)N(CCCO)Cc1cc2cc3c(cc2[nH]c1=O)OCO3 | 99.0 | 1.1 | / | 91.7* | 100.2* | 19.1*
Cc1ccc(S(=O)(=O)CCOC(=O)CNC(=O)OCc2ccccc2)cc1 | 102.0 | 1.5 | / | / | / | /
CCc1nnc2n1N=C(c1ccc(Cl)cc1)CS2 | 97.0 | 1.5 | / | 0.9 | / | /
CCOc1ccc(NC(=O)c2csc3c2CCCC3)cc1 | 96.0 | 4.8 | 104.1 | 146.1* | 110.4* | 44.6*
COC(=O)c1c(C)[nH]c(C(=O)CC#N)c1C | 105.0 | 2.2 | 99.5 | 1.2 | / | /
Cc1ccccc1-n1nc2c(c1NC(=O)COc1ccc(Cl)cc1)CS(=O)C2 (stereo not drawn) | 98.0 | 0.7 | 96.1 | 1.5 | / | /
COc1ccc(CNC(=O)C2(C)Cc3c(-c4ccc(N(C)C)cc4)ccnc3O2)cc1OC (stereo not drawn) | 94.0 | -0.2 | / | / | / | /
Cc1cc(NC(=O)c2cccs2)n(-c2ccccc2)n1 | 95.0 | 0.5 | 106.7 | -0.4 | / | /
CSc1ncc(C(=O)Nc2ccc(Cl)cc2)c(C)n1 | 105.0 | 1.0 | / | 93.5* | 100.4* | /
O=C(Nc1ccc(COc2ccccc2)cc1)Nc1cccc(C(=O)O)c1 | 95.0 | 2.5 | / | 1.3 | / | /
CCOC(=O)CSc1ccc(-c2nc3ccccc3[nH]2)cn1 | 85.0 | 0.6 | 92.4 | 14.3 | / | /
